≈ marks a conversion by molar mass, not a printed value. Bounds are passed on as bounds.

14 compounds from ChEMBL document CHEMBL3091318, “Potent and broad-spectrum antibacterial activity of indole-based bisamidine antibiotics: synthesis and SAR of novel analogs of MBX 1066 and MBX 1090” (2013) can be followed below.

What all share (format): functional
Experiment [1] concerns Enterococcus faecalis. Put plainly: Antimicrobial activity Enterococcus faecalis ATCC 29212 after 16 to 20 hrs by broth microdilution method. In outline:
(§1)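 CLSI broth microdilution. Log-phase cultures grown in cation-adjusted Mueller–Hinton broth and seeded at 1×10^5 CFU/mL. Plates incubated at 37 °C with shaking for 16–20 h. DMSO stocks of compound were diluted into medium to 1% DMSO final. Growth was read as OD600. MIC (μg/ml) is the lowest concentration with no apparent growth, averaged over at least 3 assays.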
In general terms: In broth dilution the organism is exposed to a series of concentrations in liquid medium.

The test system of experiment [2] is Escherichia coli. As to the kind of experiment: Antimicrobial activity against efflux pump-positive Escherichia coli K-12 after 16 to 20 hrs by broth microdilution method. Summed up:
as §1

In experiment [3] the test system is Pseudomonas aeruginosa. Put plainly: Antimicrobial activity against efflux pump-positive Pseudomonas aeruginosa PAO1 ATCC BAA-47 after 16 to 20 hrs by broth microdilution method. In outline:
as §1

Experiment [4] has as its system Escherichia coli. As to the kind of experiment: Antimicrobial activity against TolC efflux-deficient Escherichia coli K-12 after 16 to 20 hrs by broth microdilution method. Summed up:
as §1

Experiment [5] concerns Staphylococcus aureus. As to the kind of experiment: Antimicrobial activity methicillin-resistant against Staphylococcus aureus clinical isolate 1094 after 16 to 20 hrs by broth microdilution method.
For experiment [6], the system named is Staphylococcus aureus. As to the kind of experiment: Antimicrobial activity against Staphylococcus aureus ATCC 25923 after 16 to 20 hrs by broth microdilution method. In outline: (§2)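 CLSI broth microdilution. Log-phase cultures in cation-adjusted Mueller–Hinton broth were seeded at 1×10^5 CFU/mL and incubated at 37 °C with shaking for 16–20 h. Compounds were diluted from DMSO stocks to a final 1% DMSO. Growth was read as OD600, and MIC was taken as the lowest concentration with no apparent growth. At least 3 runs were done, and the average MIC is reported in μg/ml.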

In experiment [7] the test system is Enterococcus faecalis. As to the kind of experiment: Antimicrobial activity vancomycin-resistant Enterococcus faecalis ATCC 51575 after 16 to 20 hrs by broth microdilution method. Summed up:
as §2

The subject of another experiment is Klebsiella pneumoniae. Put plainly: Antimicrobial activity against Klebsiella pneumoniae ATCC 13882 after 16 to 20 hrs by broth microdilution method. In outline:
as §1

The next experiment concerns Acinetobacter baumannii. As to the kind of experiment: Antimicrobial activity against Acinetobacter baumannii ATCC 19606 after 16 to 20 hrs by broth microdilution method. In outline:
as §1

Experiment [8] has as its system Pseudomonas aeruginosa. Put plainly: Antimicrobial activity against efflux pump mexAB-oprM-deficient Pseudomonas aeruginosa PAO1 after 16 to 20 hrs by broth microdilution method. In outline:
as §1

The subject of another experiment is Bacillus anthracis. Put plainly: Antimicrobial activity against Bacillus anthracis Sterne after 16 to 20 hrs by broth microdilution method. Summed up: as §2

A word on the MIC: it is the lowest concentration that inhibits growth of the organism. A low value points to a more susceptible organism. Take `CC(=O)O.c1cc2cc(-c3ccc(-c4cc5ccc(C6=NCCCN6)cc5[nH]4)s3)[nH]c2cc1C1=NCCCN1`: the MIC in the experiment with Enterococcus faecalis [1] is 0.16 µg/mL; against Escherichia coli [2], 0.63 µg/mL; with Pseudomonas aeruginosa [3], 5 µg/mL; against Escherichia coli [4], 0.31 µg/mL; against Staphylococcus aureus [5], 0.16 µg/mL; against Staphylococcus aureus [6] it was 0.08 µg/mL. In addition, the MIC with Enterococcus faecalis [7] amounted to 0.16 µg/mL; against Klebsiella pneumoniae, 0.63 µg/mL; in the experiment with Acinetobacter baumannii, 5 µg/mL; with Pseudomonas aeruginosa [8] it was 1.25 µg/mL; against Bacillus anthracis, 0.16 µg/mL.

Turning to `CC(=O)O.c1cc2cc(-c3cnc(-c4cc5ccc(C6=NCCN6)cc5[nH]4)cn3)[nH]c2cc1C1=NCCN1`, the MIC in the experiment with Enterococcus faecalis [1] is 20 µg/mL; in the experiment with Escherichia coli [2], 20 µg/mL; against Pseudomonas aeruginosa [3] it was more than 80 µg/mL; against Escherichia coli [4] it was 0.63 µg/mL; with Staphylococcus aureus [5], 5 µg/mL; against Staphylococcus aureus [6] it was 5 µg/mL. The MIC with Enterococcus faecalis [7] is 10 µg/mL; with Klebsiella pneumoniae, 10 µg/mL; with Acinetobacter baumannii, more than 80 µg/mL; against Pseudomonas aeruginosa [8], more than 80 µg/mL; in the experiment on Bacillus anthracis it was 2.5 µg/mL.

For `c1cc2cc(CCCc3cc4ccc(C5=NCCCN5)cc4[nH]3)[nH]c2cc1C1=NCCCN1`, the MIC is 80 µg/mL (≈ 182 µM) against Enterococcus faecalis [1]; 80 µg/mL (≈ 182 µM) in the experiment on Escherichia coli [2]; more than 80 µg/mL with Pseudomonas aeruginosa [3]; 1.25 µg/mL (≈ 2.85 µM) in the experiment on Escherichia coli [4]; 20 µg/mL (≈ 45.6 µM) against Staphylococcus aureus [5]; 20 µg/mL (≈ 45.6 µM) in the experiment with Staphylococcus aureus [6]. Also, the MIC was 0.63 µg/mL (≈ 1.44 µM) with Enterococcus faecalis [7], more than 80 µg/mL against Acinetobacter baumannii, more than 80 µg/mL with Pseudomonas aeruginosa [8] and 20 µg/mL (≈ 45.6 µM) against Bacillus anthracis.

With `O=C(O)C(F)(F)F.c1cc2cc(CCc3cc4ccc(C5=NCCCN5)cc4[nH]3)[nH]c2cc1C1=NCCCN1`, the minimum inhibitory concentration (MIC) in the experiment with Enterococcus faecalis [1] turned out to be 5 µg/mL; in the experiment on Escherichia coli [2], 2.5 µg/mL; in the experiment with Pseudomonas aeruginosa [3], 10 µg/mL; against Escherichia coli [4], 0.31 µg/mL; against Staphylococcus aureus [5], 1.25 µg/mL; against Staphylococcus aureus [6] it was 0.63 µg/mL. The MIC against Enterococcus faecalis [7] amounted to 2.5 µg/mL; in the experiment on Acinetobacter baumannii, 80 µg/mL; against Pseudomonas aeruginosa [8], 10 µg/mL; in the experiment on Bacillus anthracis it was 0.63 µg/mL.

With `CC(=O)O.c1cc2cc(-c3ccc(-c4cc5ccc(C6=NCCN6)cc5[nH]4)nc3)[nH]c2cc1C1=NCCN1`, the MIC was 0.31 µg/mL against Enterococcus faecalis [1]; 2.5 µg/mL against Escherichia coli [2]; more than 80 µg/mL with Pseudomonas aeruginosa [3]; 0.63 µg/mL in the experiment with Escherichia coli [4]; 0.31 µg/mL against Staphylococcus aureus [5]; 0.31 µg/mL with Staphylococcus aureus [6]. Further, the MIC was 0.31 µg/mL in the experiment with Enterococcus faecalis [7]; 2.5 µg/mL against Klebsiella pneumoniae; more than 80 µg/mL in the experiment with Acinetobacter baumannii; more than 80 µg/mL with Pseudomonas aeruginosa [8]; 0.31 µg/mL with Bacillus anthracis.

Take `N/C(=N\O)c1ccc2cc(-c3ccc(-c4cc5ccc(/C(N)=N\O)cc5[nH]4)cc3)[nH]c2c1`: the MIC in the experiment on Enterococcus faecalis [1] is 2.5 µg/mL (≈ 5.89 µM); against Escherichia coli [2], more than 80 µg/mL; against Pseudomonas aeruginosa [3], more than 80 µg/mL; in the experiment with Escherichia coli [4], 0.63 µg/mL (≈ 1.48 µM); in the experiment on Staphylococcus aureus [5], 1.25 µg/mL (≈ 2.94 µM); against Staphylococcus aureus [6] it was 0.31 µg/mL (≈ 0.73 µM). In addition, the MIC was 1.25 µg/mL (≈ 2.94 µM) in the experiment on Enterococcus faecalis [7], more than 80 µg/mL against Klebsiella pneumoniae, more than 80 µg/mL with Pseudomonas aeruginosa [8] and 0.16 µg/mL (≈ 0.377 µM) in the experiment with Bacillus anthracis.

As to `c1cc2cc(CCCCc3cc4ccc(C5=NCCCN5)cc4[nH]3)[nH]c2cc1C1=NCCCN1`, the MIC came to 2.5 µg/mL (≈ 5.52 µM) with Enterococcus faecalis [1]; 1.25 µg/mL (≈ 2.76 µM) against Escherichia coli [2]; 40 µg/mL (≈ 88.4 µM) against Pseudomonas aeruginosa [3]; 0.16 µg/mL (≈ 0.354 µM) in the experiment with Escherichia coli [4]; 1.25 µg/mL (≈ 2.76 µM) against Staphylococcus aureus [5]; 0.63 µg/mL (≈ 1.39 µM) against Staphylococcus aureus [6]. The MIC in the experiment with Enterococcus faecalis [7] was 0.31 µg/mL (≈ 0.685 µM); against Acinetobacter baumannii, more than 80 µg/mL; in the experiment on Pseudomonas aeruginosa [8], 40 µg/mL (≈ 88.4 µM); in the experiment with Bacillus anthracis, 1.25 µg/mL (≈ 2.76 µM).

For `FC1CN=C(c2ccc3cc(-c4ccc(-c5cc6ccc(C7=NCC(F)CN7)cc6[nH]5)cc4)[nH]c3c2)NC1.O=C(O)C(F)(F)F` (stereo not given), the MIC against Enterococcus faecalis [1] amounted to 0.16 µg/mL; in the experiment on Escherichia coli [2], 0.63 µg/mL; in the experiment on Pseudomonas aeruginosa [3], 1.25 µg/mL; in the experiment on Escherichia coli [4] it was 0.31 µg/mL; with Staphylococcus aureus [5], 0.16 µg/mL; against Staphylococcus aureus [6], 0.08 µg/mL. The MIC in the experiment on Enterococcus faecalis [7] was found to be 0.08 µg/mL; in the experiment with Klebsiella pneumoniae, 0.31 µg/mL; in the experiment on Acinetobacter baumannii it was 40 µg/mL; against Pseudomonas aeruginosa [8] it was 0.31 µg/mL; in the experiment on Bacillus anthracis, 0.08 µg/mL.

As for `CC(=O)O.c1cc2cc(-c3cnc(-c4cc5ccc(C6=NCCCN6)cc5[nH]4)cn3)[nH]c2cc1C1=NCCCN1`, the MIC came out at 0.31 µg/mL with Enterococcus faecalis [1]; 2.5 µg/mL against Escherichia coli [2]; 5 µg/mL against Pseudomonas aeruginosa [3]; 0.31 µg/mL in the experiment on Escherichia coli [4]; 0.31 µg/mL with Staphylococcus aureus [5]; 0.31 µg/mL against Staphylococcus aureus [6]. Further, the MIC in the experiment with Enterococcus faecalis [7] is 0.31 µg/mL; with Klebsiella pneumoniae, 1.25 µg/mL; in the experiment on Acinetobacter baumannii it was more than 80 µg/mL; with Pseudomonas aeruginosa [8], 5 µg/mL; in the experiment on Bacillus anthracis, 0.16 µg/mL.

For `Cl.N=C(N)c1ccc2cc(-c3ccc(-c4cc5ccc(C(=N)N)cc5[nH]4)cc3)[nH]c2c1`, the MIC against Enterococcus faecalis [1] was 0.04 µg/mL; with Escherichia coli [2] it was 0.63 µg/mL; in the experiment on Pseudomonas aeruginosa [3], 10 µg/mL; in the experiment with Escherichia coli [4] it was 0.16 µg/mL; against Staphylococcus aureus [5], 0.31 µg/mL; in the experiment with Staphylococcus aureus [6], 0.16 µg/mL. For the same compound, the MIC against Enterococcus faecalis [7] came out at 0.16 µg/mL; against Klebsiella pneumoniae, 0.63 µg/mL; in the experiment on Acinetobacter baumannii it was 40 µg/mL; with Bacillus anthracis, 0.08 µg/mL.

On to `COC1CN=C(c2ccc3cc(-c4ccc(-c5cc6ccc(C7=NCC(OC)CN7)cc6[nH]5)cc4)[nH]c3c2)NC1.O=C(O)C(F)(F)F` (stereo not given), for which the MIC in the experiment with Enterococcus faecalis [1] was 0.16 µg/mL; in the experiment with Escherichia coli [2], 5 µg/mL; in the experiment with Pseudomonas aeruginosa [3], 5 µg/mL; in the experiment on Escherichia coli [4], 0.31 µg/mL; with Staphylococcus aureus [5], 0.16 µg/mL; in the experiment with Staphylococcus aureus [6] it was 0.16 µg/mL. The MIC was 0.16 µg/mL in the experiment with Enterococcus faecalis [7]; 0.63 µg/mL against Klebsiella pneumoniae; more than 80 µg/mL with Acinetobacter baumannii; 2.5 µg/mL in the experiment with Pseudomonas aeruginosa [8]; 0.16 µg/mL in the experiment with Bacillus anthracis.

Consider `NC(=O)c1ccc2cc(-c3ccc(-c4cc5ccc(C(N)=O)cc5[nH]4)cc3)[nH]c2c1`, for which the MIC against Enterococcus faecalis [1] is 10 µg/mL (≈ 25.4 µM); in the experiment on Escherichia coli [2] it was more than 80 µg/mL; with Pseudomonas aeruginosa [3], more than 80 µg/mL; against Escherichia coli [4], 5 µg/mL (≈ 12.7 µM); against Staphylococcus aureus [5] it was more than 80 µg/mL; with Staphylococcus aureus [6], 2.5 µg/mL (≈ 6.34 µM). In addition, the MIC with Enterococcus faecalis [7], against Klebsiella pneumoniae, against Acinetobacter baumannii, in the experiment with Pseudomonas aeruginosa [8] and with Bacillus anthracis was more than 80 µg/mL throughout.

As to `CCOC(=N)c1ccc2cc(-c3ccc(-c4cc5ccc(C(=N)OCC)cc5[nH]4)cc3)[nH]c2c1.Cl`, the MIC against Enterococcus faecalis [1] is 2.5 µg/mL; in the experiment on Pseudomonas aeruginosa [3], more than 80 µg/mL; with Staphylococcus aureus [5], 5 µg/mL; with Staphylococcus aureus [6], 0.63 µg/mL; with Enterococcus faecalis [7] it was 10 µg/mL; with Klebsiella pneumoniae, more than 80 µg/mL. In addition, the MIC against Pseudomonas aeruginosa [8] was more than 80 µg/mL; with Bacillus anthracis it was 2.5 µg/mL.

For the compound `Cl.N/N=C(/N)c1ccc2cc(-c3ccc(-c4cc5ccc(/C(N)=N\N)cc5[nH]4)cc3)[nH]c2c1`, the MIC worked out at 0.63 µg/mL against Enterococcus faecalis [1]; 2.5 µg/mL in the experiment on Escherichia coli [2]; 10 µg/mL in the experiment with Pseudomonas aeruginosa [3]; 0.63 µg/mL against Escherichia coli [4]; 1.25 µg/mL against Staphylococcus aureus [5]; 0.63 µg/mL in the experiment on Staphylococcus aureus [6]. Besides, the minimum inhibitory concentration (MIC) is 0.63 µg/mL in the experiment with Enterococcus faecalis [7], 1.25 µg/mL against Klebsiella pneumoniae, more than 80 µg/mL in the experiment with Acinetobacter baumannii and 0.31 µg/mL with Bacillus anthracis.
